Laboratory results as given in ChEMBL document CHEMBL1649154, “Antibiotic susceptibility and characteristics of Neisseria meningitidis isolates from the African meningitis belt, 2000 to 2006: phenotypic and genotypic perspectives” (2009).
≈ marks a conversion by molar mass, not a printed value.

What was measured:
Format in all cases: functional
[1] = tested on: Neisseria meningitidis; experiment: Antibacterial activity against Beta-lactamase-negative Neisseria meningitidis by Etest method
[2] = tested on: Neisseria meningitidis; experiment: Antibacterial activity against Beta-lactamase-negative Neisseria meningitidis assessed as percent susceptible isolates by Etest method
Summary of the method: (§1)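 Serogroup A reference strain OR173/87 included for quality control. Isolates were classed susceptible, intermediate or resistant using breakpoints drawn from several organizations.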

[3] = tested on: Neisseria meningitidis; experiment: Antibacterial activity against Beta-lactamase-negative Neisseria meningitidis assessed as percent intermediate isolates by Etest method; summary of the method: as §1
[4] = tested on: Neisseria meningitidis; experiment: Antibacterial activity against Beta-lactamase-negative Neisseria meningitidis assessed as percent resistant isolates by Etest method
Summary of the method: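 Isolates were classed resistant using breakpoints drawn from several organizations. Serogroup A reference strain OR173/87 was included for quality control.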

Row | Compound | MIC50 [1] [µg/mL] | MIC90 [1] [µg/mL] | Activity [2] [%] | Activity [3] [%] | Activity [4] [%] | MIC [1] [µg/mL]
1 | Nc1ccc(S(=O)(=O)Nc2ncccn2)cc1 [SULFADIAZINE] | > 256 | > 256 | 0 | 6 | 94 | –
2 | CO/N=C(\C(=O)N[C@@H]1C(=O)N2C(C(=O)O)=C(COC(N)=O)CS[C@H]12)c1ccco1 [CEFUROXIME] | 0.047 (≈ 0.111 µM) | 0.094 (≈ 0.221 µM) | 99 | 1 | 0 | –
3 | CC[C@H]1OC(=O)[C@H](C)[C@@H](O[C@H]2C[C@@](C)(OC)[C@@H](O)[C@H](C)O2)[C@H](C)[C@@H](O[C@@H]2O[C@H](C)C[C@H](N(C)C)[C@H]2O)[C@](C)(O)C[C@@H](C)C(=O)[C@H](C)[C@@H](O)[C@]1(C)O [ERYTHROMYCIN] | 0.75 (≈ 1.02 µM) | 1 (≈ 1.36 µM) | 26 | 0 | 74 | 0.032 (≈ 0.0436 µM)
4 | CC1(C)S[C@@H]2[C@H](NC(=O)Cc3ccccc3)C(=O)N2[C@H]1C(=O)O [PENICILLIN G] | 0.047 (≈ 0.141 µM) | 0.094 (≈ 0.281 µM) | 98 | 2 | 0 | –
5 | CO[C@H]1/C=C/O[C@@]2(C)Oc3c(C)c(O)c4c(O)c(c(/C=N/N5CCN(C)CC5)c(O)c4c3C2=O)NC(=O)/C(C)=C\C=C\[C@H](C)[C@H](O)[C@@H](C)[C@@H](O)[C@@H](C)[C@H](OC(C)=O)[C@@H]1C [RIFAMPIN] | 0.064 (≈ 0.0778 µM) | 0.125 (≈ 0.152 µM) | 99 | 1 | 0 | –
6 | O=C(O)c1cn(C2CC2)c2cc(N3CCNCC3)c(F)cc2c1=O [CIPROFLOXACIN] | 0.004 (≈ 0.0121 µM) | 0.004 (≈ 0.0121 µM) | 100 | 0 | – | –
7 | O=C(N[C@H](CO)[C@H](O)c1ccc([N+](=O)[O-])cc1)C(Cl)Cl [CHLORAMPHENICOL] | 0.75 (≈ 2.32 µM) | 1 (≈ 3.09 µM) | 100 | 0 | – | –
8 | CC1(C)S[C@@H]2[C@H](NC(=O)[C@H](N)c3ccccc3)C(=O)N2[C@H]1C(=O)O [AMPICILLIN] | 0.064 (≈ 0.183 µM) | 0.094 (≈ 0.269 µM) | 99 | 1 | 0 | –
9 | CC1(C)S[C@@H]2[C@H](NC(=O)COc3ccccc3)C(=O)N2[C@H]1C(=O)O [PENICILLIN V] | 0.19 (≈ 0.542 µM) | 0.38 (≈ 1.08 µM) | 99 | 0 | 1 | 0.016 (≈ 0.0457 µM)
10 | CN(C)[C@@H]1C(O)=C(C(N)=O)C(=O)[C@@]2(O)C(O)=C3C(=O)c4c(O)cccc4[C@@](C)(O)[C@H]3C[C@@H]12 [TETRACYCLINE] | 2 (≈ 4.5 µM) | 4 (≈ 9 µM) | 48 | 0 | 52 | –
11 | CO/N=C(\C(=O)N[C@@H]1C(=O)N2C(C(=O)O)=C(CSc3nc(=O)c(O)nn3C)CS[C@H]12)c1csc(N)n1 [CEFTRIAXONE] | < 0.002 | < 0.002 | 100 | 0 | – | < 0.002
